Measurements published in ChEMBL document CHEMBL1212838, “Investigations on the 2-thiazolylhydrazyne scaffold: synthesis and molecular modeling of selective human monoamine oxidase inhibitors” (Bioorg Med Chem, 2010).
pIC50: −log10 of the molar value.

Tests used:
[1] = target: T1, Amine oxidase [flavin-containing] B (Homo sapiens, UniProt P27338)
T1 sequence (P27338 whole entry): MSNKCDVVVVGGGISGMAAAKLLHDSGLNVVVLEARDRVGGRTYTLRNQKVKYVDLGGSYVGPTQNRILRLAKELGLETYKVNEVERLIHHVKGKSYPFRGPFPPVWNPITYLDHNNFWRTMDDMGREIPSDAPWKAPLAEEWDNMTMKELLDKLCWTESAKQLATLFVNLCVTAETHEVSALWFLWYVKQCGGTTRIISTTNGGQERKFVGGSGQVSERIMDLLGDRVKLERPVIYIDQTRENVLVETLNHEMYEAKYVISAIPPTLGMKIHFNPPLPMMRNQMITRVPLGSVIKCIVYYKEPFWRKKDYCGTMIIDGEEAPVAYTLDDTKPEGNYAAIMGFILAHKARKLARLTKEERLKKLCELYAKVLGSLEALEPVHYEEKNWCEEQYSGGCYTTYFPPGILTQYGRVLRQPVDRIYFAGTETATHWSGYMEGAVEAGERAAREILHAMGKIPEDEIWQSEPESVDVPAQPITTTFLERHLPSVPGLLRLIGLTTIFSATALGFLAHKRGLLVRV

[2] = target: T2, Amine oxidase [flavin-containing] A (Homo sapiens, UniProt P21397); test: Inhibition of human MAOA by fluorimetry
T2 sequence (P21397 whole entry): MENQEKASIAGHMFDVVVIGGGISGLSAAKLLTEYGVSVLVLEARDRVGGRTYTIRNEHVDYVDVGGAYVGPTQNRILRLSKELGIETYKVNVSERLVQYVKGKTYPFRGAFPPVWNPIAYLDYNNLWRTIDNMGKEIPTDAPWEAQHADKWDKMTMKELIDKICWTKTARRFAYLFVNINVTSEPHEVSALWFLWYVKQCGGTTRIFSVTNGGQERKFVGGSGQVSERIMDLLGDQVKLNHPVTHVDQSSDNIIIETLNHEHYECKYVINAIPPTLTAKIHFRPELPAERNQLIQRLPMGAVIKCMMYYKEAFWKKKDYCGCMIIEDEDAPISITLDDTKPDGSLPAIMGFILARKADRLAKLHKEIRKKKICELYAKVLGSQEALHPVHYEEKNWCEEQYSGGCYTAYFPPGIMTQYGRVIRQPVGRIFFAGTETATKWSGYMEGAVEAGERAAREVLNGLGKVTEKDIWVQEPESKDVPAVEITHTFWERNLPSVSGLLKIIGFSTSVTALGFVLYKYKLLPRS

Homo sapiens = species on record: Homo sapiens; test: Selectivity index, ratio of IC50 for human recombinant MAOA to IC50 for human recombinant MAOB
[3] = target: T1, Amine oxidase [flavin-containing] B; test: Inhibition of human MAOB at 100 uM by fluorimetry
Summary of the method: (§1)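 Recombinant human MAO-A or MAO-B, each at an amount set to oxidize 165 pmol p-tyramine/min, preincubated 15 min at 37 °C with compound in 0.05 M sodium phosphate pH 7.4. Reaction started with final 200 µM Amplex Red, 1 U/mL HRP and 1 mM p-tyramine. Resorufin fluorescence (ex 545, em 590 nm) read over 15 min at 37 °C; enzyme-free background subtracted.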

[4] = target: T2, Amine oxidase [flavin-containing] A; test: Inhibition of human MAOA at 100 uM by fluorimetry
Summary of the method: as §1

[5] = target: T2, Amine oxidase [flavin-containing] A; test: Inhibition of human MAOA at 100 nM
[6] = target: T2, Amine oxidase [flavin-containing] A; test: Reversible inhibition of human MAOA at 100 uM by centrifugation-ultrafiltration method
Summary of the method: (§2)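 Reversibility test: hMAO-A or hMAO-B with compound was ultrafiltered on a 30 kDa membrane. Retained enzyme was resuspended in sodium phosphate buffer at 4 °C and recentrifuged, three centrifugations in all. An aliquot was then assayed fluorimetrically with p-tyramine/Amplex Red. Percent inhibition was computed for washed and unwashed samples against vehicle controls; n = 5.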

[7] = target: T1, Amine oxidase [flavin-containing] B; test: Inhibition of human MAOB at 5 nM by centrifugation-ultrafiltration method
Summary of the method: as §2

[8] = target: T1, Amine oxidase [flavin-containing] B; test: Inhibition of human MAOB at 5 uM
[9] = target: T2, Amine oxidase [flavin-containing] A; test: Reversible inhibition of human MAOA at 500 nM by centrifugation-ultrafiltration method
Summary of the method: as §2

[10] = target: T2, Amine oxidase [flavin-containing] A; test: Inhibition of human MAOA at 500 nM
Summary of the method: as §2

[11] = target: T1, Amine oxidase [flavin-containing] B; test: Inhibition of human MAOB at 1 uM by fluorimetry

Row | pIC50 [1] | pIC50 [2] | Ratio IC50 (Homo sapiens) | Structure (SMILES) | other results
1 | 5.97 | 6.23 | 0.56 | COc1cccc(-c2csc(NN=C3CCCC3)n2)c1 | –
2 | 6.10 | 6.38 | 0.52 | COc1cccc(-c2csc(N/N=C/c3c[nH]c4ccccc34)n2)c1 | –
3 | 5.17 | 5.94 | 0.17 | CCCCC/C(C)=N/Nc1nc(-c2cccc(OC)c2)cs1 | –
4 | 7.53 | 5.75 | 60 | COc1cccc(-c2csc(NN=C3CCCCCC3)n2)c1 | –
5 | 5.29 | 5.35 | 0.87 | COc1cccc(-c2csc(NN=C(C)C)n2)c1 | –
6 | 6.11 | 6.08 | 1.1 | CCC(CC)=NNc1nc(-c2cccc(OC)c2)cs1 | –
7 | 6.06 | 5.88 | 1.5 | CCC/C(C)=N/Nc1nc(-c2cccc(OC)c2)cs1 | –
8 | 6.26 | 6.20 | 1.15 | COc1cccc(-c2csc(N/N=C(\C)c3cccs3)n2)c1 | –
9 | – | 5.86 | – | CCCCCC/C(C)=N/Nc1nc(-c2cccc(OC)c2)cs1 | inhibition at 100 µM [3]: 40%
10 | 5.77 | 6.48 | 0.2 | COc1cccc(-c2csc(N/N=C(\C)c3ccco3)n2)c1 | –
11 | 7.57 | 6.08 | 31 | COc1cccc(-c2csc(N/N=C3\CCCC3C)n2)c1 (configuration not stated) | –
12 | 7.91 | 6.13 | 60 | COc1cccc(-c2csc(N/N=C3\CCCCC3C)n2)c1 (configuration not stated) | –
13 | 6.31 | 6.34 | 0.93 | COc1cccc(-c2csc(N/N=C/c3cccs3)n2)c1 | –
14 | – | 5.44 | – | COc1cccc(-c2csc(N/N=C/c3cccc4ccccc34)n2)c1 | inhibition at 100 µM [3]: 40%

The next lines start with the compound.

Row | Structure (SMILES) | pIC50 [1] | pIC50 [2] | Ratio IC50 (Homo sapiens) | other results
15 | COc1cccc(-c2csc(NN=C3CCC(C)CC3)n2)c1 (configuration not stated) | 7.45 | 6.13 | 21 | –
16 | COc1cccc(-c2csc(N/N=C3\CCC(C)C3)n2)c1 (configuration not stated) | 6.64 | 5.84 | 6.3 | –
17 | COc1cccc(-c2csc(N/N=C(\C)c3ccccn3)n2)c1 | – | – | – | inhibition at 100 µM [3]: 40%; inhibition at 100 µM [4]: 40%
18 | COc1cccc(-c2csc(N/N=C/c3cccnc3)n2)c1 | 5.54 | 6.27 | 0.18 | –
19 | O=C1Nc2ccccc2C1=O [ISATIN] | – | – | – | inhibition at 0.1 µM [5]: 40.3%; inhibition at 100 µM [4]: 40%; inhibition at 100 µM [6]: 12.1%
20 | COc1cccc(-c2csc(N/N=C(\C)c3cc4ccccc4oc3=O)n2)c1 | 5.16 | 5.25 | 0.8 | –
21 | COc1cccc(-c2csc(N/N=C(\C)c3ccncc3)n2)c1 | 6.93 | 5.43 | 32 | –
22 | COc1cccc(-c2csc(NN=C3CCCCC3)n2)c1 | 7.50 | 5.72 | 60 | –
23 | COc1cccc(-c2csc(N/N=C(\C)c3cccnc3)n2)c1 | 8.42 | 6.34 | 119 | inhibition at 0.005 µM [7]: 67.2%; inhibition at 5 µM [8]: 63.7%; inhibition at 0.5 µM [9]: 65.1%; inhibition at 0.5 µM [10]: 59.1%
24 | O=C(NCCN1CCOCC1)c1ccc(Cl)cc1 [MOCLOBEMIDE] | – | – | – | IC50 [11]: Not Active
25 | COc1cccc(-c2csc(N/N=C/c3ccco3)n2)c1 | 5.17 | 6.46 | 0.051 | –
26 | COc1cccc(-c2csc(N/N=C/c3ccncc3)n2)c1 | 5.94 | 6.16 | 0.61 | –
27 | COc1cccc(-c2csc(N/N=C(\C)c3cccc4ccccc34)n2)c1 | – | – | – | inhibition (INH) ([3]; 100 µM): Not Active; inhibition at 100 µM [4]: 40%
28 | COc1cccc(-c2csc(N/N=C3\CCCC(C)C3)n2)c1 (configuration not stated) | 7.14 | 6.17 | 9.3 | –
